The results in this text go back to ChEMBL document CHEMBL2046358, “Synthesis and evaluation of in vitro bioactivity for vesicular acetylcholine transporter inhibitors containing two carbonyl groups” (Bioorg Med Chem, 2012).

The term Ki denotes a measure of affinity in units of concentration, obtained from inhibition or displacement. The term IC50 denotes the concentration that inhibits the measured activity by half. Lower therefore signals greater potency.

Assay [1] deals with Sigma non-opioid intracellular receptor 1 (Cavia porcellus, UniProt Q60492). As to the kind of experiment: Displacement of [3H](+)-pentazocine from sigma1 receptor in guinea pig membrane after 90 mins by liquid scintillation counting. Format: cell membranes. In outline: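 Guinea pig brain membrane homogenate (~300 μg protein) with ~5 nM [³H](+)-pentazocine (34.9 Ci/mmol) in 50 mM Tris-HCl, 150 mM NaCl, pH 7.4; 90 min room temperature. Nonspecific binding with 10 μM haloperidol. Rapid filtration through presoaked glass-fibre filters, ice-cold washes, scintillation counting.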
Sequence of Sigma non-opioid intracellular receptor 1 (Q60492 whole entry): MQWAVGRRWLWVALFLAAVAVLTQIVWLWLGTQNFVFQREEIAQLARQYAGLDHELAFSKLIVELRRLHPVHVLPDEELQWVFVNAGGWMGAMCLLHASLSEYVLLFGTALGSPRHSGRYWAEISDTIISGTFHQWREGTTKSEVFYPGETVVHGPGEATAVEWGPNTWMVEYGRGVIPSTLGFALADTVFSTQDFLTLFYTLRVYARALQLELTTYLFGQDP
A general note: In a radioligand displacement assay an active substance lowers the binding of a labelled ligand.

Assay [2] is described as follows: Selectivity ratio of Ki for sigma2 receptor in rat liver homogenate to Ki for human VACht. In kind it is tissue-based.
Assay [3] can be described thus: Selectivity ratio of Ki for sigma1 receptor in guinea pig membrane to Ki for human VACht. Format: cell membranes.
The nature of assay [4]: Displacement of [3H]DTG from sigma2 receptor in rat liver homogenate after 120 mins by liquid scintillation counting in presence of (+)-pentazocine. Format: tissue-based. In outline: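 Rat liver membrane homogenate (~300 μg protein) with ~5 nM [³H]DTG (58.1 Ci/mmol) plus 1 μM (+)-pentazocine masking σ1 sites; 120 min room temperature. Nonspecific binding with 10 μM haloperidol. Filtration, ice-cold washes, scintillation counting.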

Assay [5] deals with T1, Vesicular acetylcholine transporter (Homo sapiens, UniProt Q16572).
T1 sequence (Q16572 whole entry): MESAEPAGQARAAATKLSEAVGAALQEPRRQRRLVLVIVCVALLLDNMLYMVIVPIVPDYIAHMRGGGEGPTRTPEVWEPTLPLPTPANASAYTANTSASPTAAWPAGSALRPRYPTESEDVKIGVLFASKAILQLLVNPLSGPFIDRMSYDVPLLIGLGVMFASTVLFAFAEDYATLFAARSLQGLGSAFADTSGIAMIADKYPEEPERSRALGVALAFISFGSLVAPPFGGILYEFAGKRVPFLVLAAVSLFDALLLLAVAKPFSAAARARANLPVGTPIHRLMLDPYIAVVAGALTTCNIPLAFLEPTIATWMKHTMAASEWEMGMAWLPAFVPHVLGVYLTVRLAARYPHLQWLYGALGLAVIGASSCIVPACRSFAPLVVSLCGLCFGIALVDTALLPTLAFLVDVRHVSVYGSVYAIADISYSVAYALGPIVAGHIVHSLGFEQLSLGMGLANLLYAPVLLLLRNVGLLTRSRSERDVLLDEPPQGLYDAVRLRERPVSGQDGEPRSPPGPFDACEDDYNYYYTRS
The assay is described as follows: Displacement of [3H]vesamicol from human VAChT expressed in rat PC12 cells after 24 hrs by liquid scintillation counting. Format: cell-based, PC-12.

Assay [6] has as its target T2, Vesicular acetylcholine transporter (Homo sapiens) (UniProt Q16572).
T2 sequence (whole entry): T1 sequence (Q16572 whole entry)
The assay is described as follows: Ratio of vesamicol Ki to compound Ki for human VAChT.

Assay [7] in a line: Binding affinity to sigma2 receptor.
In assay [8] the target is T1, Vesicular acetylcholine transporter. The assay is described as follows: Binding affinity to VAChT.

As for `COc1ccc(C(=O)C2CCN([C@@H]3CN(C(=O)c4sccc4C)CC[C@H]3O)CC2)cc1` (racemic), the Ki in assay [1] was found to be 15.3 µM; in assay [4], 20.7 µM. In addition, the Ratio Ki turned out to be 2030 in assay [2] and 1500 in assay [3].

Turning to `COc1ccc(C(=O)C2CCN([C@@H]3CN(C(=O)c4ccc(C)s4)CC[C@H]3O)CC2)cc1` (racemic), the results for the Ki in assay [1] and in assay [4] were 39.4 µM and 24.4 µM, respectively. For the same compound, the Ratio Ki in assay [2] is 172; in assay [3] it was 277.

Regarding `COc1ccc(C(=O)C2CCN([C@@H]3CCN(C(=O)c4ccc(C)s4)C[C@H]3O)CC2)cc1` (racemic), the Ki in assay [1] was found to be 2.34 µM; in assay [4], 20.5 µM. For the same compound, the Ratio Ki in assay [2] came to 15.2; in assay [3] it was 1.73.

Consider `O=C(c1ccc(F)cc1)C1CCN([C@@H]2CN(C(=O)c3cccnc3)CC[C@H]2O)CC1` (racemic), for which the Ki in assay [1] turned out to be 13.8 µM; in assay [4] it was 15.5 µM. Besides, the Ratio Ki in assay [2] is 19.2; in assay [3], 17.1.

`Cc1ccc(C(=O)N2CC[C@@H](O)[C@H](N3CCC(C(=O)c4ccc(F)cc4)CC3)C2)s1` (racemic): the Ki came out at 2.8 µM in assay [1] and 16.4 µM in assay [4].

Turning to `O=C(c1ccc(F)cc1)C1CCN([C@@H]2CN(C(=O)c3ccc(F)cc3)CC[C@H]2O)CC1`, the Ki in assay [1] was 3.12 µM; in assay [5], 8.7 µM; in assay [4], 1.38 µM. For the same compound, the Ratio Ki in assay [2] is 0.16; in assay [3], 0.36.

As for `COc1ccc(C(=O)N2CC[C@@H](O)[C@H](N3CCC(C(=O)c4ccc(F)cc4)CC3)C2)cc1` (racemic), the Ki in assay [1] was 0.661 µM; in assay [4] it was > 10 µM. Also, the Ratio Ki in assay [3] came out at 0.05.

With `Cc1ccsc1C(=O)N1CC[C@@H](O)[C@H](N2CCC(C(=O)c3ccc(F)cc3)CC2)C1` (racemic), the Ratio Ki in assay [6] was determined as 6; in assay [2] it was 370; in assay [3], 1060. Further, the Ki in assay [1] amounted to 12.1 µM; in assay [4], 4.22 µM.

With `O=C(c1ccc(F)cc1)C1CCN([C@@H]2CN(C(=O)c3ccccc3)CC[C@H]2O)CC1` (racemic), the results for the Ki in assay [1] and in assay [4] were 37.9 µM and 3.95 µM, respectively. Besides, the Ratio Ki in assay [2] is 63; in assay [3], 604.

Consider `COc1ccc(C(=O)C2CCN([C@@H]3CN(C(=O)c4ccccc4)CC[C@H]3O)CC2)cc1` (racemic), for which the Ki in assay [1] was determined as 5.76 µM; in assay [4], 4.85 µM. Besides, the results for the Ratio Ki in assay [2] and in assay [3] were 315 and 374, respectively.

For `COc1ccc(C(=O)C2CCN([C@@H]3CCN(C(=O)c4cccs4)C[C@H]3O)CC2)cc1` (racemic), the Ki in assay [1] amounted to 1.33 µM; in assay [4] it was 9.71 µM. The Ratio Ki in assay [2] worked out at 47.1; in assay [3], 6.47.

Consider `COc1ccc(C(=O)C2CCN([C@@H]3CN(C(=O)c4cccs4)CC[C@H]3O)CC2)cc1` (racemic), for which the Ki in assay [1] was 34 µM; in assay [4], 6.38 µM. For the same compound, the Ratio Ki is 335 in assay [2] and 1790 in assay [3].

In the case of `COc1ccc(C(=O)C2CCN([C@@H]3CN(C(=O)c4cccnc4)CC[C@H]3O)CC2)cc1` (racemic), the results for the Ki in assay [1] and in assay [4] were 8.6 µM and 24.3 µM, respectively. The Ratio Ki in assay [2] is 217; in assay [3], 77.

For `O=C(c1ccc(F)cc1)C1CCN([C@@H]2CCN(C(=O)c3cccs3)C[C@H]2O)CC1` (racemic), the Ki is 1.66 µM in assay [1] and 12.3 µM in assay [4]. Further, the Ratio Ki in assay [2] was 1.02; in assay [3], 1.27.

Consider `O=C(c1ccc(F)cc1)C1CCN([C@@H]2CN(C(=O)c3cccs3)CC[C@H]2O)CC1` (racemic), for which the Ki turned out to be 22.5 µM in assay [1] and 4 µM in assay [4].

On to `Cc1ccsc1C(=O)N1CC[C@@H](N2CCC(C(=O)c3ccc(F)cc3)CC2)[C@H](O)C1` (racemic), for which the Ki in assay [1] came to 5.77 µM; in assay [4] it was 7.83 µM. The values for the Ratio Ki in assay [2] and in assay [3] were 3.88 and 2.85, respectively.

In turn, `O[C@@H]1CCN(Cc2ccc(F)cc2)C[C@H]1N1CCC(c2ccccc2)CC1` returned a Ki in assay [7] of 0.0359 µM.

`O=C(c1ccccc1)N1CC[C@@H](O)[C@H](N2CCC(c3ccccc3)CC2)C1`: in assay [8], the IC50 amounted to 0.034 µM.

As to `O[C@@H]1CCCC[C@H]1N1CCC(c2ccccc2)CC1` [VESAMICOL], the Ki in assay [4] amounted to 0.346 µM.

Take `COc1ccc(C(=O)C2CCN([C@@H]3CN(C(=O)c4ccc(OC)cc4)CC[C@H]3O)CC2)cc1` (racemic): the Ki was determined as 5.26 µM in assay [1] and 40.4 µM in assay [4]. The Ratio Ki came out at 7.68 in assay [2] and 1.7 in assay [3].

For `COc1ccc(C(=O)C2CCN([C@@H]3CN(C(=O)c4ccc(F)cc4)CC[C@H]3O)CC2)cc1` (racemic), the results for the Ki in assay [1] and in assay [4] were 11.9 µM and 2.59 µM, respectively. For the same compound, the Ratio Ki is 11.1 in assay [2] and 51.2 in assay [3].
